Experimental data as given in ChEMBL document CHEMBL4368903, “Identification of GSK3186899/DDD853651 as a Preclinical Development Candidate for the Treatment of Visceral Leishmaniasis” (J Med Chem, 2019).
In brackets after ≈: the same amount, converted by molar mass. Activity calls are given as the source filed them. The rule behind the calls is not given here.

Legend:
[1] = biological target: Cyclin-dependent kinase 2 (Homo sapiens) (UniProt P24941); experiment: Inhibition of human CDK2 by kinobeads-based assay
[2] = Ratio of AUC (0 to 24 hrs) in conscious unrestrained telemetered Crl:WI(Han) rat at 300 mg/kg/day, po via gavage for 7 days measured on day 7 to AUC (0 to 24 hrs) in Leishmania donovani LV9 amastigotes infected BALB/c mouse at 25 mg/kg, po administered bid for 10 days measured on day 10; format: ADME, organism-based; settings: in vivo, read-out: TI
Procedure, shortened: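 Index = AUC0–24 on day 7 of the rat study / AUC0–24 on day 10 of the mouse efficacy model. Rat arm: male Crl:WI(Han) rats, oral gavage once daily for 7 days at 100, 300 or 1000 mg/kg/day. Mouse arm: female BALB/c infected i.v. with ~2×10^7 L. donovani LV9 amastigotes, dosed orally twice daily for 10 days from day 7 post-infection in 0.5% HPMC, 0.4% Tween 80, 0.5% benzyl alcohol.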

[3] = Intrinsic clearance in CD1 mouse liver microsomes at 0.5 uM after 3 to 30 mins in presence of NADPH by UPLC-MS/MS analysis; format: ADME, Microsome
Procedure, shortened: (§1)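 0.5 μM compound with female CD1 mouse or human liver microsomes, started with excess NADPH in 50 mM potassium phosphate pH 7.4. Aliquots at 0, 3, 6, 9, 15 and 30 min quenched in acetonitrile with internal standard. UPLC-MS/MS; rate constant from exponential decay of compound/IS ratio. Verapamil as positive control.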

[4] = Toxicity in rabbit cardiac ventricular wedge assessed as QT shortening at 30 uM relative to control; format: tissue-based, Oryctolagus cuniculus, Cardiac ventricle
[5] = Toxicity in Crl:WI(Han) rat assessed as increase in CYP1A1 gene expression in liver at 100 to 1000 mg/kg/day, po via gavage for 7 days; format: organism-based; settings: in vivo, 168 h
Procedure, shortened: (§2)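 Male Crl:WI(Han) rats given oral gavage daily for 7 days at 100, 300 and 1000 mg/kg/day. Clinical signs, macroscopic findings, clinical pathology versus controls, and a liver gene expression panel for hepatic toxicity mechanisms.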

[6] = Mutagenicity in Salmonella typhimurium at 1500 ug/plate by Ames test; format: toxicity; settings: salmonella enterica subsp. enterica serovar typhimurium
[7] = Toxicity in Crl:WI(Han) rat assessed as increase in triglycerides levels at 300 mg/kg/day, po via gavage for 7 days; format: organism-based; settings: in vivo, 168 h; procedure, shortened: as §2
[8] = Toxicity in Crl:WI(Han) rat assessed as decrease in RBC levels at 300 to 1000 mg/kg/day, po via gavage for 7 days; format: organism-based; settings: in vivo, 168 h
[9] = Kinetic aqueous solubility of the compound in phosphate buffer at pH 7.4 by CLND assay; format: physicochemical; settings: phosphate buffer, read-out: Kinetic_solubility
Procedure, shortened: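 From 10 mM DMSO stock diluted 1:20 into pH 7.4 PBS, equilibrated 1 h at RT, filtered. Filtrate quantified by calibrated flow-injection CLND. Dynamic range 1–500 μM.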

[10] = Toxicity in Crl:WI(Han) rat assessed as decrease in hemoglobin levels at 300 to 1000 mg/kg/day, po via gavage for 7 days; format: organism-based; settings: in vivo, 168 h
[11] = test system: Leishmania donovani; experiment: Antileishmanial activity against Leishmania donovani […] in human THP1 cells by intramacrophage assay; format: functional, organism-based; settings: Leishmania donovani, THP-1
[12] = Toxicity in Crl:WI(Han) rat assessed as decrease in calcium levels at 1000 mg/kg/day, po via gavage for 7 days; format: organism-based; settings: in vivo, 168 h
[13] = Toxicity in Crl:WI(Han) rat assessed as drug tolerability dose at 100 to 1000 mg/kg/day, po via gavage for 7 days; format: organism-based; settings: in vivo, read-out: Activity
Procedure, shortened: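 Male Crl:WI(Han) rats dosed by oral gavage once daily in a 7-day repeat-dose study at 100, 300 and 1000 mg/kg/day. Tolerated doses judged from in-life and clinical signs, macroscopic observations, histopathology, clinical pathology and liver gene expression profiling versus controls.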

[14] = Toxicity in Crl:WI(Han) rat assessed as effect on macro observations parameters at 100 to 1000 mg/kg/day, po via gavage for 7 days; format: organism-based; settings: in vivo, 168 h; procedure, shortened: as §2
[15] = Therapeutic index, ratio of fCmax in conscious unrestrained telemetered Crl:WI(Han) rat at 300 mg/kg/day, po via gavage for 7 days measured on day 1 to fCmax in Leishmania donovani LV9 amastigotes infected BALB/c mouse at 25 mg/kg, po administered bid for 10 days measured on day 1; format: organism-based; settings: in vivo, read-out: TI
Procedure, shortened: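 Index = free Cmax on day 1 of the rat cardiovascular study / free Cmax on day 1 of the mouse efficacy model. Rat arm: conscious, unrestrained, telemetered male CRL:WI(Han) rats given a single oral dose (up to 1000 mg/kg). Mouse arm: female BALB/c infected i.v. with L. donovani LV9 amastigotes, dosed orally twice daily from day 7 post-infection in 0.5% HPMC, 0.4% Tween 80, 0.5% benzyl alcohol.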

[16] = biological target: Cytochrome P450 3A4 (Homo sapiens, UniProt P08684); experiment: Inhibition of CYP3A4 in human liver microsomes using midazolam as substrate preincubated for 20 mins followed by substrate addition and measured after 5 mins by LC-MS/MS analysis; format: ADME
Sequence of Cytochrome P450 3A4 (P08684 whole entry): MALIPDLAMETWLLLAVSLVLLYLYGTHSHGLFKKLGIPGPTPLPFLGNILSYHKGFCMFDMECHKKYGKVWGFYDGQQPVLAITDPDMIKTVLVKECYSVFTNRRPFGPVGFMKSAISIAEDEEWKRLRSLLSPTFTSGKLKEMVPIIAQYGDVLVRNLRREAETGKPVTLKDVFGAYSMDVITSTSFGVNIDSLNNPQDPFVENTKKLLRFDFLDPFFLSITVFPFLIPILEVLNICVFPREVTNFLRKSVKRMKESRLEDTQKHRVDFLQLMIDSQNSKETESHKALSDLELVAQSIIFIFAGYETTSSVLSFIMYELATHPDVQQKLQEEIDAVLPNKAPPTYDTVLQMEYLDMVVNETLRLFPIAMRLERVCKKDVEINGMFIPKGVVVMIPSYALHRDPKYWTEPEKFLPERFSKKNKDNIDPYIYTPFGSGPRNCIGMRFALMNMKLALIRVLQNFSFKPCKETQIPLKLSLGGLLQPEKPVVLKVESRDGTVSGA
Procedure, shortened: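 Pooled human liver microsomes (final 0.1 mg/mL) with midazolam marker substrate, monitoring CYP3A4-specific metabolite. Test compound at eight concentrations, 0.1–100 μM, final organic ≤0.5%. Preincubated at 37 °C for 20 min, then substrate or cofactor added and incubated 5 min at 37 °C. Stopped with ice-cold acetonitrile; LC-MS/MS read-out gives pIC50.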

[17] = test system: Leishmania donovani; experiment: Antileishmanial activity against Leishmania donovani LV9 amastigotes infected in BALB/c mouse assessed as suppression of parasite load within liver at 25 mg/kg, po administered bid for 10 days relative to control; format: functional
Procedure, shortened: (§3)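 Female BALB/c mice, 5 per group, infected i.v. with about 2×10^7 L. donovani LV9 amastigotes harvested from infected hamster spleen. Oral dosing starts day 7 post-infection, in 0.5% HPMC/0.4% Tween 80/0.5% benzyl alcohol, or 10% DMSO/60% PEG400/30% water for the 5-day 50 mg/kg regimen. Dosing solutions made fresh daily. Killed day 14 (5-day) or 19 (10-day). Liver smears give LDU (amastigotes/500 nucleated cells × organ weight). Mean LDU compared with vehicle control gives % suppression.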

[18] = Toxicity in Crl:WI(Han) rat assessed as increase in plasma glucose levels at 1000 mg/kg/day, po via gavage for 7 days; format: organism-based; settings: in vivo, 168 h; procedure, shortened: as §2
[19] = Toxicity in Crl:WI(Han) rat assessed as decrease in HCT levels at 300 to 1000 mg/kg/day, po via gavage for 7 days; format: organism-based; settings: in vivo, 168 h
[20] = test system: Lymphoma cell line; experiment: Clastogenicity in mouse Lymphoma cells at 120 ug/ml; format: toxicity, cell-based
[21] = Toxicity in Crl:WI(Han) rat assessed as effect on life and clinical signs at 100 to 1000 mg/kg/day, po via gavage for 7 days; format: organism-based; settings: in vivo, 168 h; procedure, shortened: as §2
[22] = Toxicity in Crl:WI(Han) rat assessed as decrease in albumin levels at 300 mg/kg/day, po via gavage for 7 days; format: organism-based; settings: in vivo, 168 h
[23] = Toxicity in Crl:WI(Han) rat assessed as effect on liver gene expression in liver at 100 to 1000 mg/kg/day, po via gavage for 7 days; format: organism-based; settings: in vivo, 168 h; procedure, shortened: as §2
[24] = Intrinsic clearance in human liver microsomes at 0.5 uM after 3 to 30 mins in presence of NADPH by UPLC-MS/MS analysis; format: ADME, Microsome; procedure, shortened: as §1
[25] = Toxicity in Crl:WI(Han) rat assessed as decrease in total protein levels at 300 mg/kg/day, po via gavage for 7 days; format: organism-based; settings: in vivo, 168 h
[26] = Solubility of compound in fasted simulated intestinal fluid at 1 mg after 4 hrs by HPLC-UV analysis; format: physicochemical; settings: fasted simulated intestinal fluid
Procedure, shortened: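 1 mg solid shaken in 1 mL FaSSIF (3 mM sodium taurocholate, 0.75 mM lecithin, phosphate buffer pH 6.5) at 900 rpm for 4 h at room temperature, then filtered. Supernatant quantified by HPLC-UV against single-point DMSO calibration. Range 1–1000 μg/mL.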

[27] = Cardiotoxicity in Crl:WI(Han) rat up to 1000 mg/kg, po via gavage; format: toxicity, organism-based; settings: in vivo
Procedure, shortened: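 Conscious unrestrained telemetered male CRL:WI(Han) rats given a single oral dose of vehicle or test article up to 1000 mg/kg. Cardiovascular and electrocardiographic parameters monitored.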

[28] = Toxicity in Crl:WI(Han) rat assessed as increase in ALP at 1000 mg/kg/day, po via gavage for 7 days; format: organism-based; settings: in vivo, 168 h; procedure, shortened: as §2
[29] = biological target: Voltage-gated inwardly rectifying potassium channel KCNH2 (Homo sapiens, UniProt Q12809); experiment: Inhibition of human ERG by patch clamp assay
Sequence of Voltage-gated inwardly rectifying potassium channel KCNH2 (Q12809 whole entry): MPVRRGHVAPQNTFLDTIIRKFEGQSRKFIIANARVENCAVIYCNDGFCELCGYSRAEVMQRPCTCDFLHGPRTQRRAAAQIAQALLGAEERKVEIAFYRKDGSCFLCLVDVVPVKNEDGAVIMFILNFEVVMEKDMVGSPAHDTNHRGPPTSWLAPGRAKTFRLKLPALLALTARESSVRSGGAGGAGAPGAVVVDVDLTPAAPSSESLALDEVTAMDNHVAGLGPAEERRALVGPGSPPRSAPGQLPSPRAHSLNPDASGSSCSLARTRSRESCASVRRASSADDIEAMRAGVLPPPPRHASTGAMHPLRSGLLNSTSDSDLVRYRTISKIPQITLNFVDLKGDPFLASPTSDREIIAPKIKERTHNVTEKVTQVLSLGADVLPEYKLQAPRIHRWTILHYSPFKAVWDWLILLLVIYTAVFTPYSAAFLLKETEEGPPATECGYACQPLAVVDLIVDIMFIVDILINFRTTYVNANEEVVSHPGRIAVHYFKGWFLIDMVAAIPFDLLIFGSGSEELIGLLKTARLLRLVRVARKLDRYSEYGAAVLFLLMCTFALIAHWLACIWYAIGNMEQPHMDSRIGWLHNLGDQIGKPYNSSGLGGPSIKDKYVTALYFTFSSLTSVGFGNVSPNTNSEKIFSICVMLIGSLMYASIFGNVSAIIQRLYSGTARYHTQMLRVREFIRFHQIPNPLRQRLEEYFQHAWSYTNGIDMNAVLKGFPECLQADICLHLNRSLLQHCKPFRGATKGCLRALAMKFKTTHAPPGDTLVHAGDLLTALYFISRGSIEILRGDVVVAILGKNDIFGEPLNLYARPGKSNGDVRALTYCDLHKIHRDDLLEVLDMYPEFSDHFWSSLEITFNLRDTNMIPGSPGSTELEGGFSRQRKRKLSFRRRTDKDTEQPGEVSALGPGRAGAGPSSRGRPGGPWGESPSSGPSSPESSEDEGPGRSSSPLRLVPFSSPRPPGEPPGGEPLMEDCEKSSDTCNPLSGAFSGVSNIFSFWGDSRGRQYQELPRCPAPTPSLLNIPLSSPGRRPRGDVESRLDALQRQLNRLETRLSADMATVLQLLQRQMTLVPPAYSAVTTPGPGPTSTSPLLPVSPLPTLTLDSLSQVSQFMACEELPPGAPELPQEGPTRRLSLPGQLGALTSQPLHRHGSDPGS

[30] = Mean AUClast in Sprague-Dawley rat at 100 mg/kg, po measured up to 24 hrs by UPLC-MS/MS analysis; format: ADME, organism-based; set-up: dose 100 mg/kg, time < 24 hr, route oral; settings: in vivo
Procedure, shortened: (§4)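 Male Sprague–Dawley rats (n=3) given oral gavage as 1% methylcellulose suspension at 10, 100 or 300 mg/kg. Tail-vein blood at 0.25–24 h into K-EDTA, diluted in 0.1N Hepes and stored at −20 °C. Protein precipitation, then LC-MS/MS (range 2.90–2860 ng/mL). AUC0–t by linear up-log down trapezoidal rule.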

[31] = test system: Leishmania donovani; experiment: Antileishmanial activity against Leishmania donovani LV9 amastigotes infected in BALB/c mouse assessed as suppression of parasite load within liver at 50 mg/kg, po administered bid for 10 days relative to control; format: functional; procedure, shortened: as §3
[32] = test system: Leishmania donovani; experiment: Antileishmanial activity against Leishmania donovani LV9 amastigotes infected in BALB/c mouse assessed as suppression of parasite load within liver at 10 mg/kg, po administered bid for 10 days relative to control; format: functional; procedure, shortened: as §3
[33] = Mean AUClast in Sprague-Dawley rat at 300 mg/kg, po measured up to 24 hrs by UPLC-MS/MS analysis; format: ADME, organism-based; set-up: dose 300 mg/kg, time < 24 hr, route oral; settings: in vivo; procedure, shortened: as §4
[34] = Fraction unbound in CD1 mouse plasma at 10 ug/ml after 15 mins by UPLC-MS/MS analysis; format: ADME, cell-free
[35] = test system: Leishmania donovani; experiment: Antileishmanial activity against Leishmania donovani LV9 amastigotes infected in BALB/c mouse assessed as suppression of parasite load within liver at 100 mg/kg, po administered bid for 5 days relative to control; format: functional; procedure, shortened: as §3
[36] = test system: HepG2; experiment: Cytotoxicity against human HepG2 cells; format: cell-based
[37] = Mean AUClast in Sprague-Dawley rat at 10 mg/kg, po measured up to 24 hrs by UPLC-MS/MS analysis; format: ADME, organism-based; set-up: dose 10 mg/kg, time < 24 hr, route oral; settings: in vivo; procedure, shortened: as §4
[38] = Fraction unbound in human plasma at 10 ug/ml after 15 mins by UPLC-MS/MS analysis; format: ADME, cell-free
[39] = test system: THP-1; experiment: Cytotoxicity against human THP1 cells; format: cell-based

C[C@H]1CN(c2n[nH]c3nc(N[C@H]4CC[C@H](NS(=O)(=O)CCC(F)(F)F)CC4)ncc23)CCO1 [GSK-3186899]
inhibition [1]: inactive
selectivity ratio [2]: 13
CLH [3]: < 0.5 mL/min/g
Activity [4]: 8.9%
Activity [5]: Non-Toxic
Activity [6]: Non-Toxic
Activity [7]: Toxic
Activity [8]: Toxic
solubility kinetic [9]: 99 µM (≈ 48.7 µg/mL)
Activity [10]: Toxic
EC50 [11]: 1.26 µM
Activity [12]: Toxic
MTD at 168 h [13]: 100 to 1000 mg/kg
Activity [14]: Non-Toxic
selectivity ratio [15]: 3
IC50 [16]: > 39.8 µM
Activity [17]: >95%
Activity [18]: Toxic
Activity [19]: Toxic
Activity [20]: Non-Toxic
Activity [21]: Non-Toxic
Activity [22]: Toxic
Activity [23]: Non-Toxic
CLH [24]: 0.7 mL/min/g
Activity [25]: Toxic
solubility at 4 h [26]: 17 to 64 µg/mL (≈ 34.6 to 130 µM)
Activity [27]: Non-Toxic
Activity [28]: Toxic
IC50 [29]: > 30 µM

CC(C)CS(=O)(=O)N[C@H]1CC[C@H](Nc2ncc3c(N4CCOCC4)n[nH]c3n2)CC1
CLH [3]: 0.9 mL/min/g
AUC(0-t) at 24 h [30]: 2960 ng·h/mL
solubility kinetic [9]: 328 µM (≈ 144 µg/mL)
Activity [31]: 97%
EC50 [11]: 0.501 µM
Activity [32]: 36%
AUC(0-t) at 24 h [33]: 2380 ng·h/mL
Activity [17]: 74%
fraction unbound at 0.25 h, 10 ug/ml [34]: 0.37
Activity [35]: 94%
EC50 [36]: > 100 µM
AUC(0-t) at 24 h [37]: 162 ng·h/mL
fraction unbound at 0.25 h, 10 ug/ml [38]: 0.33
CLH [24]: 1.8 mL/min/g
EC50 [39]: > 50.1 µM
solubility at 4 h [26]: 9 µg/mL (≈ 20.6 µM)
